Data as given in ChEMBL document CHEMBL1255300, “Pharmacodynamics of the antibacterial effect and emergence of resistance to tomopenem, formerly RO4908463/CS-023, in an in vitro pharmacokinetic model of Staphylococcus aureus infection” (Antimicrob Agents Chemother, 2008).
≈ marks a conversion by molar mass, not a printed value. Calls of active or inactive are those of the source. The rule behind the calls is not given here.

Experiments:
[1] = test system: Staphylococcus aureus; test: AUBKC (0 to 48 hrs) in methicillin-resistant Staphylococcus aureus 33829 infected in in vitro pharmacokinetic model at 1500 mg, iv every 8 hrs using 10^6 CFU/ml inoculum; type: functional
Procedure, shortened: (§1)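 Single-compartment dilutional in vitro PK model at 37°C in 10% Mueller-Hinton broth, stirred, flow 132 ml/h. […] Inoculum 10^6 CFU/ml added 45 min before dosing, or 10^8 CFU/ml run overnight. Viable counts with β-lactamase neutralisation. AUBKC by log-linear trapezoidal rule, at least triplicate.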

[2] = test system: Staphylococcus aureus; test: T>MIC for 1-log drop in count in methicillin-resistant Staphylococcus aureus 33815 in in vitro pharmacokinetic model after 24 hrs using 10^8 CFU/ml inoculum; type: functional
[3] = test system: Staphylococcus aureus; test: AUBKC (0 to 48 hrs) in against methicillin-resistant Staphylococcus aureus 33815 infected in in vitro pharmacokinetic model at 750 mg, iv every 8 hrs using 10^8 CFU/ml inoculum; type: functional; procedure, shortened: as §1
[4] = test system: Staphylococcus aureus; test: Antibacterial activity against methicillin-resistant Staphylococcus aureus 33815 by 10% MH broth method; type: functional
Procedure, shortened: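 Broth dilution MIC per CLSI but in 10% Mueller-Hinton broth, using nondoubling dilutions.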

[5] = test system: Staphylococcus aureus; test: AUBKC (0 to 24 hrs) in methicillin-resistant Staphylococcus aureus 33827 infected in in vitro pharmacokinetic model at 1500 mg, iv every 8 hrs using 10^8 CFU/ml inoculum; type: functional; procedure, shortened: as §1
[6] = test system: Staphylococcus aureus; test: Antibacterial activity against methicillin-resistant Staphylococcus aureus 33827 infected in in vitro pharmacokinetic model assessed as reduction in viable count at 1500 mg, iv every 8 hrs measured after 24 hrs using 10^8 CFU/ml inoculum; type: functional
Procedure, shortened: (§2)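 Single-compartment dilutional in vitro PK model, 10% Mueller-Hinton broth, 37°C, stirred, dilution 132 ml/h. […] Inoculum 10^6 CFU/ml (added 45 min pre-dose) or 10^8 CFU/ml (run overnight). Viable counts by spiral plating, beta-lactamase neutralization, detection limit 10^2 CFU/ml. At least triplicate.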

[7] = test system: Staphylococcus aureus; test: Antibacterial activity against methicillin-sensitive Staphylococcus aureus; type: functional
[8] = test system: Staphylococcus aureus; test: AUBKC (0 to 48 hrs) in methicillin-resistant Staphylococcus aureus 33820 infected in in vitro pharmacokinetic model at 1500 mg, iv every 8 hrs using 10^6 CFU/ml inoculum; type: functional; procedure, shortened: as §1
[9] = test system: Staphylococcus aureus; test: Antibacterial activity against methicillin-sensitive Staphylococcus aureus 5956 infected in in vitro pharmacokinetic model assessed as time required to 99.9% killing at 1500 mg, iv every 8 hrs using 10^6 CFU/ml inoculum; type: functional
[10] = test system: Staphylococcus aureus; test: T>MIC for 2-log drop in count in methicillin-resistant Staphylococcus aureus 33820 in in vitro pharmacokinetic model after 24 hrs using 10^6 CFU/ml inoculum; type: functional
[11] = test system: Staphylococcus aureus; test: Antibacterial activity against methicillin-resistant Staphylococcus aureus 33829 by 10% MH broth method; type: functional
Procedure, shortened: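 MIC by CLSI broth dilution, or by broth dilution in 10% Mueller-Hinton broth at nondoubling dilutions.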

[12] = test system: Staphylococcus aureus; test: AUBKC (0 to 24 hrs) in methicillin-resistant Staphylococcus aureus 33827 infected in in vitro pharmacokinetic model at 1500 mg, iv every 8 hrs using 10^6 CFU/ml inoculum; type: functional; procedure, shortened: as §1
[13] = test system: Staphylococcus aureus; test: Antibacterial activity against methicillin-resistant Staphylococcus aureus 33820 infected in in vitro pharmacokinetic model assessed as time required to 99% killing at 750 mg, iv every 8 hrs using 10^6 CFU/ml inoculum; type: functional
[14] = test system: Staphylococcus aureus; test: Antibacterial activity against methicillin-resistant Staphylococcus aureus 33922 infected in in vitro pharmacokinetic model assessed as reduction in viable count at 1500 mg, iv every 8 hrs measured after 12 hrs using 10^8 CFU/ml inoculum; type: functional
[15] = test system: Staphylococcus aureus; test: Antibacterial activity against methicillin-resistant Staphylococcus aureus 33922 infected in in vitro pharmacokinetic model assessed as time required to 99% killing at 1500 mg, iv every 8 hrs using 10^8 CFU/ml inoculum; type: functional
[16] = test system: Staphylococcus aureus; test: Antibacterial activity against methicillin-resistant Staphylococcus aureus 33829 infected in in vitro pharmacokinetic model assessed as time required to 99.9% killing at 1500 mg, iv every 8 hrs using 10^6 CFU/ml inoculum; type: functional; procedure, shortened: as §2
[17] = test system: Staphylococcus aureus; test: T>MIC in methicillin-resistant Staphylococcus aureus 33815 infected in vitro pharmacokinetic model at 750 mg, iv every 8 hrs; type: functional
[18] = test system: Staphylococcus aureus; test: Antibacterial activity against methicillin-resistant Staphylococcus aureus 33922 assessed as viable count at 4 times of MIC after 48 hrs using 10^6 CFU/ml inoculum; type: functional, organism-based
[19] = test system: Staphylococcus aureus; test: Antibacterial activity against methicillin-resistant Staphylococcus aureus 33922 in in vitro pharmacokinetic model assessed as viable count at 4 times of MIC; type: functional
[20] = test system: Staphylococcus aureus; test: Antibacterial activity against methicillin-resistant Staphylococcus aureus 33921 in in vitro pharmacokinetic model assessed as viable count at 4 times of MIC; type: functional
Procedure, shortened: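 Preexposure population analysis: time-zero model samples plated on nutrient agar without drug and with drug at multiples of the 10% broth MIC. Growth reported as log CFU/ml, detection limit 2 log10.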

[21] = test system: Staphylococcus aureus; test: T>MIC for 4-log drop in count in methicillin-resistant Staphylococcus aureus 33922 in in vitro pharmacokinetic model after 24 hrs using 10^6 CFU/ml inoculum; type: functional
[22] = test system: Staphylococcus aureus; test: Antibacterial activity against methicillin-resistant Staphylococcus aureus 33922 infected in in vitro pharmacokinetic model assessed as time required to 99.9% killing at 1500 mg, iv every 8 hrs using 10^8 CFU/ml inoculum; type: functional
[23] = test system: Staphylococcus aureus; test: T>MIC for static effect in methicillin-resistant Staphylococcus aureus 33820 in in vitro pharmacokinetic model after 24 hrs using 10^6 CFU/ml inoculum; type: functional
[24] = test system: Staphylococcus aureus; test: Antibacterial activity against methicillin-resistant Staphylococcus aureus 33829 infected in in vitro pharmacokinetic model assessed as time required to 99.9% killing at 750 mg, iv every 8 hrs using 10^6 CFU/ml inoculum; type: functional; procedure, shortened: as §2
[25] = test system: Staphylococcus aureus; test: Antibacterial activity against methicillin-resistant Staphylococcus aureus 33815 infected in in vitro pharmacokinetic model assessed as reduction in viable count at 1500 mg, iv every 8 hrs measured after 48 hrs using 10^8 CFU/ml inoculum; type: functional
Procedure, shortened: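 PK model at 37°C in 10% MHB. […] A 0.5 McFarland suspension (1 ml) was added and the model run overnight to reach 10^8 CFU/ml before dosing. Counts were spiral-plated on nutrient agar with β-lactamase. Change in log CFU/ml was measured from time 0; at least triplicate.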

[26] = test system: Staphylococcus aureus; test: T>MIC for 3-log drop in count in methicillin-resistant Staphylococcus aureus 33922 in in vitro pharmacokinetic model after 24 hrs using 10^6 CFU/ml inoculum; type: functional
[27] = test system: Staphylococcus aureus; test: AUBKC (0 to 24 hrs) in methicillin-resistant Staphylococcus aureus 33815 infected in in vitro pharmacokinetic model at 1500 mg, iv every 8 hrs using 10^6 CFU/ml inoculum; type: functional; procedure, shortened: as §1
[28] = test system: Staphylococcus aureus; test: Antibacterial activity against methicillin-resistant Staphylococcus aureus 33921 assessed as viable count at 2 times of MIC after 24 hrs using 10^6 CFU/ml inoculum; type: functional, organism-based

For `C[C@@H](O)[C@H]1C(=O)N2C(C(=O)O)=C(S[C@H]3C[C@@H](C(=O)N4CC[C@H](NC(=O)CNC(=N)N)C4)N(C)C3)[C@H](C)[C@H]12` [TOMOPENEM], the AUBC [1] was 37.4 log10CFU/ml.hr, the “fT>MIC” value [2] was 1% and the AUBC [3] was 119 log10CFU/ml.hr. It also gave an MIC [4] of 6 µg/mL (≈ 11.2 µM), an AUBC [5] of 84.4 log10CFU/ml.hr and a log10CFU/ml [6] of 5.8. It also gave an MIC50 [7] of 0.12 µg/mL (≈ 0.223 µM), an MIC90 [7] of 0.12 µg/mL (≈ 0.223 µM) and an AUBC [8] of 23.4 log10CFU/ml.hr. For the same compound, the Time [9] was 8 h, the “fT>MIC” value [10] was 14.5% and the MIC [11] was 0.5 µg/mL (≈ 0.93 µM). It also gave an AUBC [12] of 28.1 log10CFU/ml.hr, a Time [13] of 7 h and a log10CFU/ml [14] of 1.5. For the same compound, the Time [15] was 16 h, the Time [16] was 12 h and the “fT>MIC” value [17] was 73%. For the same compound, the Activity [18] was “inactive”, the log10CFU/ml [19] was 6 and the log10CFU/ml [20] was <2. For the same compound, the “fT>MIC” value [21] was 21.5%, the Time [22] was 24 h and the “fT>MIC” value [23] was 5.9%. For the same compound, the Time [24] was 12 h, the log10CFU/ml [25] was 3.9 and the “fT>MIC” value [26] was 9.4%. The AUBC [27] was 12.5 log10CFU/ml.hr and the Activity [28] was “inactive”.
